Measurements collected from several papers.
Each line is one published result; the experiments were not run side by side.

| SMILES | test system | conditions | endpoint | value |
| --- | --- | --- | --- | --- |
| Cc1cn2nc(-c3cc(=O)n4cc(N5CCNC6(CC6)C5)ccc4n3)cc(C)c2n1 | cynomolgus monkey, plasma |  | fraction unbound | 0.15 |
| c1ccc(C2CCN(c3nc(-c4ccn[nH]4)nc4ccccc34)C2)nc1 (stereo not drawn) | PAMPA | 10 µM, 3 h, pH 7.4 | Papp | 415 nm/s |
| CCOC(=O)[C@@]12C[C@@H]1[C@@H](n1ccc3c(NC)nc(C#Cc4ccc(Cl)s4)nc31)[C@H](O)[C@@H]2O | male Sprague-Dawley rat, plasma | intravenous, 0.5 mg/kg | AUC(0-t) | 0.0276 µg·h/mL |
| N#CC1CCCN(c2nc(-c3ccccn3)nc3ccccc23)C1 (stereo not drawn) | PAMPA | 10 µM, 3 h, pH 7.4 | Papp | 224 nm/s |
| CCNc1ccnc(Nc2cccc(-c3cccnc3)c2)n1 | PAMPA | 50 nM, 30 min | Papp | 22000 nm/s |
| C=CC(=O)N1CC2CC(n3nc(-c4ccc(C(=O)Nc5ccccn5)cc4)c4c(N)ncnc43)CC2C1 (stereo not drawn) | male Wistar rat, plasma | oral, 10 mg/kg | AUC(0-t) | 2.73 µg·h/mL |
| CC[C@H](C)Nc1ccnc(Nc2cccc(-c3cccnc3)c2)n1 | PAMPA | 50 nM, 30 min | Papp | 20000 nm/s |
| CCn1ncc2c(N3CCC(c4ccccn4)C3)nc(-c3ccccn3)nc21 (stereo not drawn) | PAMPA | 10 µM, 3 h, pH 7.4 | Papp | 302 nm/s |
| CCc1cc(C(=O)NC)c2nccc(N3CCc4c(cc(Cn5ccnc5)cc4-c4cn(C)nc4C(F)(F)F)C3=O)c2c1 | male Sprague-Dawley rat, plasma | oral, 100 mg/kg, single dose | AUC(0-inf) | 37.3 µg·h/mL |
